The values below come from BindingDB's records for doi:10.1016/j.bmc.2011.04.027 (University of Mansoura, 2011).

As a reminder, the IC50 is the midpoint of a concentration-inhibition curve.

In the experiment the target is T1, Prostaglandin G/H synthase 1 (Ovis aries, UniProt P05979).
T1 sequence (P05979 whole entry): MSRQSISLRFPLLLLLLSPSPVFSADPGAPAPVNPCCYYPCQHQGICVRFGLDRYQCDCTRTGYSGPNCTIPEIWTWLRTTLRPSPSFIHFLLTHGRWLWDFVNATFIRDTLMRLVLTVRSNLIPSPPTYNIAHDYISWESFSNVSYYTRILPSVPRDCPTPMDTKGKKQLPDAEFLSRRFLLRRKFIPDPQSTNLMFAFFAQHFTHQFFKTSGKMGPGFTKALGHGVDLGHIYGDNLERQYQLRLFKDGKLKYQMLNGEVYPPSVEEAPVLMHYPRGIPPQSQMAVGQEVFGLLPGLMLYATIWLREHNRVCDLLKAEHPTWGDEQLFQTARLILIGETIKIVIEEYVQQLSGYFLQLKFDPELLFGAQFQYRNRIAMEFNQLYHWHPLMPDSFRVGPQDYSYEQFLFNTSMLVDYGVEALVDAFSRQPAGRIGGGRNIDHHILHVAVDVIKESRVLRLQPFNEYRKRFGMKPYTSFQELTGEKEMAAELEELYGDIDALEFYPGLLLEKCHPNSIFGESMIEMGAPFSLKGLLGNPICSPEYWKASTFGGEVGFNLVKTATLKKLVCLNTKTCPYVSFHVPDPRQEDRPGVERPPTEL
The experiment can be described thus: Inhibition of ovine COX1 assessed as PGF2alpha production from PGH2 after 5 mins by enzyme immunoassay. The procedure, abridged: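 Ovine COX-1 in reaction buffer with 2 mM phenol and heme, preincubated with six test concentrations (1 mL final) for 5 min at 37 °C. Arachidonic acid was then added and the reaction stopped with 1 M HCl after 2 min. Prostanoids were reduced with stannous chloride and quantified by competitive acetylcholinesterase-tracer EIA (Ellman's reagent, 410 nm). IC50 came from concentration–inhibition curves, duplicate determinations.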
With `FC(F)(F)c1cc(N=Nc2c(-c3ccc(Cl)cc3)n[nH]c2C(F)(F)F)cc(C(F)(F)F)c1` [3-(4-Chlorophenyl)-4-(2-(3,5-bis(trifluoromethyl)phenyl)hydrazono)-5-trifuoromethyl)-4H-pyrazole], the IC50 was above 50 µM. For the compound `COc1ccc(N=Nc2c(-c3ccc(Cl)cc3)n[nH]c2C(F)(F)F)cc1` [3-(4-Chlorophenyl)-4-(2-(4-methoxyphenyl)hydrazono)-5-trifuoromethyl)-4H-pyrazole], the IC50 is above 50 µM. The figure for `O=[N+]([O-])c1ccc(/N=N/c2c(-c3ccc(Cl)cc3)n[nH]c2C(F)(F)F)cc1` [3-(4-Chlorophenyl)-4-(2-(4-nitrophenyl)hydrazono)-5-trifuoromethyl)-4H-pyrazole] is above 50 µM; for `FC(F)(F)c1[nH]nc(-c2ccc(Cl)cc2)c1N=Nc1ccccc1Cl` [3-(4-Chlorophenyl)-4-(2-(2-chlorophenyl)hydrazono)-5-trifuoromethyl)-4H-pyrazole] it is above 50 µM.
